ChEMBL document CHEMBL4024790 (J Med Chem, 2018)
Calls of active or inactive are those of the source. The rule behind the calls is not given here.

What was measured:
[1] = AUC (0 to infinity) in Wistar Han rat at 5 mg/kg, po administered via gavage by LC-MS/MS analysis; type: ADME, organism-based; design: dose 5 mg/kg, route oral, time infinity; conditions: in vivo
Cytochrome P450 2B6 = target: T1, Cytochrome P450 2B6 (Homo sapiens, UniProt P20813); assay: Time-dependant inhibition of recombinant human CYP2B6; type: ADME; conditions: recombinant enzyme
T1 sequence (P20813 whole entry): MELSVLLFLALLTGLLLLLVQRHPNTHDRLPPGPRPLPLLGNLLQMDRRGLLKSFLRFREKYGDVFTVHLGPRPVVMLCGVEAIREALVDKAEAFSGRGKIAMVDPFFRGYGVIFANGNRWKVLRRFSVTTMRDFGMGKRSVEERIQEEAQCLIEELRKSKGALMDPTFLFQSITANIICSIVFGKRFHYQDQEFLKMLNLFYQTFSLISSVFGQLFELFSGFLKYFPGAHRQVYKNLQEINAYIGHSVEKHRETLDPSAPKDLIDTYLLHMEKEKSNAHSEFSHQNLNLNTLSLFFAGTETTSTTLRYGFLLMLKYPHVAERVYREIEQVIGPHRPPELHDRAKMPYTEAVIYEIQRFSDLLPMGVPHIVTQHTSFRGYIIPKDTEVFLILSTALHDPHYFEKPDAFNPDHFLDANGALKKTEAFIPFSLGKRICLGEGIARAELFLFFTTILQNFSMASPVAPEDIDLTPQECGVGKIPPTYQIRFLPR

[2] = Plasma clearance in Wistar Han rat at 1 mg/kg, iv by LC-MS/MS analysis; type: ADME, organism-based
In short: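 Single iv dose to male Wistar-Han rats (1 mg/kg) or dogs (0.3 mg/kg), given as a solution in 20% (w/v) SBECD with HCl. Dose volume 1 mL/kg in rats and 0.4 mL/kg in dogs. Blood taken by carotid artery cannula from 2 min to 24 h into K2EDTA (rat) or K3EDTA (dog) tubes. Plasma analysed by LC-MS/MS with positive electrospray after acetonitrile precipitation with internal standard.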

[3] = target: T2, cGMP-dependent 3',5'-cyclic phosphodiesterase (Rattus norvegicus, UniProt Q01062); assay: Displacement of radiolabeled 4-(azetidin-1-yl)-3-[5-[4-(trifluoromethyl)phenyl]-1H-pyrazol-4-yl]-1-(tritritiomethyl)pyrazolo[3,4-d]pyrimidine from PDE2A in rat striatal membranes after 30 mins by liquid scintillation counting method; type: cell membranes, Striatum, Membrane
T2 sequence (Q01062 whole entry): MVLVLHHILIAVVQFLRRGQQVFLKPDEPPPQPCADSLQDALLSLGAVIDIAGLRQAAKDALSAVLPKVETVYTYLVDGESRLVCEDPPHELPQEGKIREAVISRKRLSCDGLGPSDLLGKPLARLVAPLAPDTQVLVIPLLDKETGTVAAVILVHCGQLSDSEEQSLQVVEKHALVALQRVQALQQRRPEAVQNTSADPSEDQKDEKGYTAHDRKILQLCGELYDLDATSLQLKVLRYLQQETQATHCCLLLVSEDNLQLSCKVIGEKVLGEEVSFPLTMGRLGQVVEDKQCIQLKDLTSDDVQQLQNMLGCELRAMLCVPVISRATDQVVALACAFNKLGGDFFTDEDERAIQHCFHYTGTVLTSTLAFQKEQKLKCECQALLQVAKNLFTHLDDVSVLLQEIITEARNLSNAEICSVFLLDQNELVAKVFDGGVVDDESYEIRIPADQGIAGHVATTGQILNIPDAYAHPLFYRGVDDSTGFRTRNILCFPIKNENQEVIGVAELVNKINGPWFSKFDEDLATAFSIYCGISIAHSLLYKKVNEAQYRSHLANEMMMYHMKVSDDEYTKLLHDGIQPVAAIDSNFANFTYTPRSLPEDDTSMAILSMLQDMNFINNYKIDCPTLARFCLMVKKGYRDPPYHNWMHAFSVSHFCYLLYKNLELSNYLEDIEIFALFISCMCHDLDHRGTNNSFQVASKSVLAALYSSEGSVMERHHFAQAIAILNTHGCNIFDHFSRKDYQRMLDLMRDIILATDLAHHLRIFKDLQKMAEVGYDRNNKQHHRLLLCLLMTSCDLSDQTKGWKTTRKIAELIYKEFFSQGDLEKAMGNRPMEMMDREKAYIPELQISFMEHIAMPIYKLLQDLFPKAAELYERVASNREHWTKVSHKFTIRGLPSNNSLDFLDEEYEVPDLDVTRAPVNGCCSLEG

Mus musculus = species: Mus musculus; assay: Increase in cGMP level in CD-1 mouse brain striatum by immunoassay; type: functional
In short: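 CD-1 mice given compound; brains fixed by focused microwave irradiation, and cortex, striatum and hippocampus dissected and homogenized in 0.5 N HCl, then centrifuged. cGMP in the supernatant measured by enzyme immunoassay. Unbound brain concentration taken from satellite animals. Dose-response and time-course data combined, and a linear Cbu–cGMP model fitted. The Cbu E50 is the projected Cbu giving a 50% rise in cGMP. Statistics by one-way ANOVA with Fisher's PLSD, p<0.05.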

Cytochrome P450 2C9 = Cytochrome P450 2C9 (Homo sapiens, UniProt P11712); assay: Inhibition of recombinant human CYP2C9; type: ADME; conditions: recombinant enzyme
Rattus norvegicus [4] = assay: Reversal of MK-801-induced disruption of low frequency cortical delta oscillation in Sprague-Dawley rat brain at 0.1 mg/kg, iv up to 55 mins by electrophysiology method; type: functional, organism-based
Rattus norvegicus [5] = species: Rattus norvegicus; assay: Toxicity in rat assessed as effect on vasculature up to 1 month by microscopic method; conditions: in vivo
Canis familiaris = species: Canis familiaris; assay: Toxicity in dog assessed as effect on vasculature up to 1 month by microscopic method; design: species or system Canis lupus familiaris; conditions: in vivo
Liver [6] = assay: Drug metabolism in dog liver microsomes assessed as 3-(7-methyl-5-(1-methyl-5-(5-(trifluoromethyl)pyridin-2-yl)-1H-pyrazol-4-yl)imidazo[1,5-f][1,2,4]triazin-4-ylamino)propanoic acid formation at 1 to 50 uM after 1 hr by LC-MS/MS analysis; type: ADME, Canis lupus familiaris, microsome
In short: (§1)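 Rat, dog or human liver microsomes or hepatocytes (P450 0.35–0.5 µM final) incubated with compound at 1, 10 or 50 µM in 100 mM phosphate buffer with 1 mM NADP regenerating system, 37°C for 1 h; quenched with 4 volumes acetonitrile, centrifuged, supernatant evaporated, reconstituted in 5% aqueous acetonitrile and analysed by reversed-phase LC.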

Liver [7] = assay: Drug metabolism in rat liver microsomes assessed as 1-(7-methyl-5-(1-methyl-5-(5-(trifluoromethyl)pyridin-2-yl)-1H-pyrazol-4-yl)imidazo[1,5-f][1,2,4]triazin-4-yl)azetidin-3-ol formation at 1 to 50 uM after 1 hr by LC-MS/MS analysis; type: ADME, microsome; in short: as §1
[8] = Terminal half life in Wistar Han rat at 5 mg/kg, po administered via gavage by LC-MS/MS analysis; type: ADME, organism-based; conditions: in vivo, read-out: beta t1/2 (converted)
Cytochrome P450 2D6 = Cytochrome P450 2D6 (Homo sapiens, UniProt P10635); assay: Inhibition of recombinant human CYP2D6; type: ADME; conditions: recombinant enzyme
[9] = Passive permeability in RRCK cells; type: ADME, cell-based, Canis lupus familiaris, MDCKII-LE; conditions: dog, MDCK; read-out: permeability

Chain of Cytochrome P450 2D6 (P10635 whole entry): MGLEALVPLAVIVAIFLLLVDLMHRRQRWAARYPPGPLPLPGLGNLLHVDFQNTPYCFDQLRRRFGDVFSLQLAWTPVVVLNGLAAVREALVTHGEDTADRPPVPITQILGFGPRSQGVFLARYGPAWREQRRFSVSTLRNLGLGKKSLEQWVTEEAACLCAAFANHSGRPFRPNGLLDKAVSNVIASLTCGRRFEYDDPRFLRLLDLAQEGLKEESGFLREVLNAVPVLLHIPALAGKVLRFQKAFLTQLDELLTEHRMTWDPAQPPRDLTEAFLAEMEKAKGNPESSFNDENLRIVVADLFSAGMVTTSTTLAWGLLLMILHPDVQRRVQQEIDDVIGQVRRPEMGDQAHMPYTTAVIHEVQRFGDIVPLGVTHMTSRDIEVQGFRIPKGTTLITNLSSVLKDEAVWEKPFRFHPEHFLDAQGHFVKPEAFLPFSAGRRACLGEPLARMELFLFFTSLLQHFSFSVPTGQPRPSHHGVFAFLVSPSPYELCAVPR
Chain of Cytochrome P450 2C9 (P11712 whole entry): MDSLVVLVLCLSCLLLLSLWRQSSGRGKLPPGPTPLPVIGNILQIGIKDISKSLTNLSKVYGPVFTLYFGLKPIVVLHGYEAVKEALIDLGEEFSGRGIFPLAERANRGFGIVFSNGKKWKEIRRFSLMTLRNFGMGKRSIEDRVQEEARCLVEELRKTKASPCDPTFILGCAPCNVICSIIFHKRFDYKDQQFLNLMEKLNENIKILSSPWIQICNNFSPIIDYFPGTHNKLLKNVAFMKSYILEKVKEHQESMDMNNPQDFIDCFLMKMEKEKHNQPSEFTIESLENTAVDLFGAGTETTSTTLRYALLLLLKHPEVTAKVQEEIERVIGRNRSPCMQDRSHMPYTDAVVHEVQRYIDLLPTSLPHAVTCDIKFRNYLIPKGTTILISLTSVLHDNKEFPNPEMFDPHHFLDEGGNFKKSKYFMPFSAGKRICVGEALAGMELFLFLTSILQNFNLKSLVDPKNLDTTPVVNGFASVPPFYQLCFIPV

## Cc1nc(-c2cnn(C)c2-c2ccc(C(F)(F)F)cn2)c2c(N3CCC3)ncnn12 [PF-05180999]
[1]
  AUC(0-inf): 312 ng·h/mL
Cytochrome P450 2B6
  TDI: Not Active
[2]
  clearance: 122 mL/min/kg
[3]
  Ki: 4.2 nM
Mus musculus
  Activity: Dose-dependent effect
Cytochrome P450 2C9
  inhibition (INH): Not Active
Rattus norvegicus [4]
  Activity: Active
Rattus norvegicus [5]
  Activity: Non-Toxic
Canis familiaris
  Activity: Non-Toxic
Liver [6]
  Drug metabolism: Metabolite_Detected
Liver [7]
  Drug metabolism: Metabolite_Detected
[8]
  half-life: 1.4 h
Cytochrome P450 2D6
  inhibition (INH): Not Active
[9]
  Papp: 26 ×10⁻⁶ cm/s
